The term Ki denotes the equilibrium dissociation constant of an inhibitor or competing ligand from its target. Higher therefore signals a looser hold on the target. What is called inhibition in vivo is the drop in the measured response relative to a control, in per cent. One may read the IC50 as the midpoint of a concentration-inhibition curve.

Structures are written as SMILES. Bounds are passed on as bounds.

The results in this text go back to ChEMBL document CHEMBL4308919, “Discovery of TD-0212, an Orally Active Dual Pharmacology AT1 Antagonist and Neprilysin Inhibitor (ARNI)” (ACS Med Chem Lett, 2019).

In test [1] the target is T1, Type-1 angiotensin II receptor (Homo sapiens, UniProt P30556).
T1 sequence (P30556 whole entry): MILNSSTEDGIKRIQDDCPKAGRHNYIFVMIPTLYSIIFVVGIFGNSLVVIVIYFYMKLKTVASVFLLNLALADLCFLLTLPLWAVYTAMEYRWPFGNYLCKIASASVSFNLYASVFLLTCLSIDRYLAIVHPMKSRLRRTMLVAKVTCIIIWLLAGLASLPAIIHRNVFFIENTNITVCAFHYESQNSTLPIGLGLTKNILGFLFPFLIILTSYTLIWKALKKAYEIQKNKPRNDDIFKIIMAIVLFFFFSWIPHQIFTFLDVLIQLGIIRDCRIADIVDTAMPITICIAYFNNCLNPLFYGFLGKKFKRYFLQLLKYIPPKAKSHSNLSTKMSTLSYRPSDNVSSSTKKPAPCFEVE
Description: Displacement of Europium-labeled angiotensin-2 from human AT1 receptor expressed in CHOK1 cell membranes after 120 mins by DELFIA.

Test [2] relates to Rattus norvegicus. Description: In vivo antagonist activity at AT1 receptor in Sprague-Dawley rat assessed as inhibition of angiotensin-2-induced pressor response at 3 mg/kg, iv treated for 5 mins at 15 mins post 2 doses of angiotensin-2 treatment at 15 minutes apart followed by ANP treatment and subsequent angiotensin-2 re-challenge after 60 mins relative to control. In kind it is functional. An outline of the steps:
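Rat pharmacodynamic assay with intravenous dosing to exclude oral absorption. AT1 antagonism is read in the same animal as inhibition of the angiotensin-II-evoked pressor response. NEP inhibition is read as potentiation of ANP-induced elevation of urinary cGMP output, relative to vehicle.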

The target in test [3] is T2, Type-1 angiotensin II receptor (Homo sapiens) (UniProt P30556).
T2 sequence (whole entry): T1 sequence (P30556 whole entry)
Description: Antagonist activity at AT1 receptor (unknown origin) by inositol phosphate accumulation assay relative to control. Type of test: functional.

Test [4] has as its target Neprilysin (Homo sapiens, UniProt P08473). Description: Inhibition of NEP (unknown origin) preincubated for 10 mins followed by fluorogenic substrate addition and measured after 20 mins by fluorescence assay.

Sequence of Neprilysin (P08473 whole entry): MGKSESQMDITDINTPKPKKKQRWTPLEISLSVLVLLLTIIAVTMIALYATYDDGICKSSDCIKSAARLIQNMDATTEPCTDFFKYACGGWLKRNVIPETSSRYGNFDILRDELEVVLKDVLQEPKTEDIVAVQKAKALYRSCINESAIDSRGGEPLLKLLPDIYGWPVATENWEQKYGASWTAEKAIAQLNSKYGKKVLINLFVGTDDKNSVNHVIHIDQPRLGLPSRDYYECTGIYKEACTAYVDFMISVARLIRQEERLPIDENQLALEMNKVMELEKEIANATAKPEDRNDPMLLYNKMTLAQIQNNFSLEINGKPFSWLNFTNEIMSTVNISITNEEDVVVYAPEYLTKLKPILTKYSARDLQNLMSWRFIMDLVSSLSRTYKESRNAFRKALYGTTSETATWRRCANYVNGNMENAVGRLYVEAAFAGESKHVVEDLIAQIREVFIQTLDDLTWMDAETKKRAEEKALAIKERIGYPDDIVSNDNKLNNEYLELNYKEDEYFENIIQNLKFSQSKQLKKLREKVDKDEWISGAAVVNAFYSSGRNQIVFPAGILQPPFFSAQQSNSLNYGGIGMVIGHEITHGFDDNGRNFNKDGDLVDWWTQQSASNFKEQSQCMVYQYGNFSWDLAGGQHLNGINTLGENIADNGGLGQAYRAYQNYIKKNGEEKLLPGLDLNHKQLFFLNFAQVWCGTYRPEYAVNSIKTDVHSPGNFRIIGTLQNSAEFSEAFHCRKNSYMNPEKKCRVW

In turn, `CCCCc1nc(Cl)c(CNC(=O)C(CS)CC(CC)CC)n1Cc1ccc(-c2ccccc2C(=O)O)cc1` (racemic) gave a Ki in test [1] of 50.1 nM.
On to `CCOc1nc(CC)c(CNC(=O)[C@@H](S)CC(C)C)n1Cc1ccc(-c2ccccc2C(=O)O)c(F)c1`, for which, in test [2], the inhibition in vivo at 3 mg/kg stood at 57%. The Ki in test [1] was 5.01 nM.
For the molecule `CCCCc1nc(Cl)c(CNC(=O)C(CS)Cc2cccc3ccccc23)n1Cc1ccc(-c2ccccc2C(=O)O)cc1` (racemic), in test [1], the inhibitory constant (Ki) was 398 nM. That is a sub-micromolar value.
`CCCCc1nc(C2CC2)c(CNC(=O)[C@@H](S)CC(C)C)n1Cc1ccc(-c2ccccc2C(=O)O)cc1`: in test [2], the inhibition in vivo at 3 mg/kg was 5%. Besides, the inhibitory constant (Ki) in test [1] is 31.6 nM.
Take `CCOc1nc(CC)c(CNC(=O)[C@@H](CS)CC(C)C)n1Cc1ccc(-c2ccccc2C(=O)O)cc1F`: in test [2], the inhibition in vivo at 3 mg/kg was 85%. This molecule showed a Ki in test [1] of 0.794 nM.
`CCCCc1nc(Cl)c(CNC(=O)C(CS)CC(C)C)n1Cc1ccc(-c2ccccc2-c2nnn[nH]2)cc1` (racemic) showed an inhibition constant Ki in test [1] of 10 nM.
For the molecule `CCCCc1nc(CC(C)C)c(CNC(=O)[C@@H](S)CC(C)C)n1Cc1ccc(-c2ccccc2C(=O)O)cc1`, the inhibition in vivo at 3 mg/kg in test [2] was 32%. Also, the inhibition constant (Ki) in test [1] was 31.6 nM.
Consider `CCCCc1nc(CC)c(CNC(=O)[C@@H](S)CC(C)C)n1Cc1ccc(-c2ccccc2C(=O)O)cc1`, for which, in test [2], the inhibition in vivo at 3 mg/kg came to 18%. The molecule also had an inhibition constant Ki in test [1] of 39.8 nM.
Turning to `CCCCc1nc(Cl)c(CNC(=O)C(CS)Cc2ccc(-c3ccccc3)cc2)n1Cc1ccc(-c2ccccc2C(=O)O)cc1` (racemic), in test [1], the Ki is 398 nM.
For the molecule `CCCCc1nc(Cl)c(CNC(=O)CNC(=O)C(CS)Cc2ccccc2)n1Cc1ccc(-c2ccccc2-c2nnn[nH]2)cc1` (racemic), in test [1], the affinity corresponds to a Ki of 10 nM.
In test [1], `CCCCc1nc(Cl)c(CNC(=O)C(CS)C(C)C)n1Cc1ccc(-c2ccccc2C(=O)O)cc1` (racemic) showed a Ki of 126 nM.
Take `CCOc1nc(CC)c(CNC(=O)[C@@H](CS)CC(C)C)n1Cc1ccc(-c2ccccc2C(=O)O)cc1`: in test [2], the inhibition in vivo at 3 mg/kg came to 67%. Besides, in test [1], the Ki is 1.26 nM.
`CCOc1nc(CC)c(CNC(=O)[C@@H](S)CC(C)C)n1Cc1cc(F)c(-c2ccccc2C(=O)O)cc1F` had a Ki in test [1] of 5.01 nM.
Turning to `CCCCc1nc(Cl)c(CNC(=O)C(CS)CCCC)n1Cc1ccc(-c2ccccc2C(=O)O)cc1` (racemic), the affinity in test [1], expressed as Ki, was 126 nM. This Ki is about 25-fold higher than that of the molecule before.
In test [1], `CCCCc1nc(Cl)c(CNC(=O)C(CS)C(C)c2ccccc2)n1Cc1ccc(-c2ccccc2C(=O)O)cc1` (racemic) showed a Ki of 79.4 nM.
The same measure, in the same setting: to `CCCCc1nc(C)c(CNC(=O)[C@@H](CS)CC(C)C)n1Cc1ccc(-c2ccccc2C(=O)O)cc1` belongs 50.1 nM; to `CCCCc1nc(Cl)c(CNC(=O)C(CS)CC(C)C)n1Cc1ccc(-c2ccccc2C(=O)O)cc1` (racemic), 39.8 nM.
Still for that read-out and setting: to `CCCCc1nc(CC(C)C)c(CNC(=O)[C@@H](CS)CC(C)C)n1Cc1ccc(-c2ccccc2C(=O)O)cc1` belongs 7.94 nM; to `CCCCc1nc(Cl)c(CNC(=O)[C@H](S)CC(C)C)n1Cc1ccc(-c2ccccc2C(=O)O)cc1`, 126 nM; to `CCCCc1nc(Cl)c(CNC(=O)[C@H](CS)CC(C)C)n1Cc1ccc(-c2ccccc2C(=O)O)cc1`, 100 nM.
For the molecule `CCCCc1nc(C)c(CNC(=O)[C@@H](S)CC(C)C)n1Cc1ccc(-c2ccccc2C(=O)O)cc1`, the inhibition constant (Ki) in test [1] was 200 nM.
Regarding `CCOc1nc(CC)c(CNC(=O)[C@@H](S)CC(C)C)n1Cc1ccc(-c2ccccc2C(=O)O)cc1`, in test [2], the inhibition in vivo at 3 mg/kg worked out at 57%. In test [1], this molecule had a Ki of 6.31 nM.
`CCCCc1nc(Cl)c(CO)n1Cc1ccc(-c2ccccc2-c2nnn[nH]2)cc1` [LOSARTAN] came in with a % IP accumulation in test [3] of 87%. Moreover, the inhibition in vivo at 3 mg/kg in test [2] turned out to be 67%.
Turning to `CCCCc1nc(Cl)c(CNC(=O)C(CS)CC2CCCC2)n1Cc1ccc(-c2ccccc2C(=O)O)cc1` (racemic), the inhibitory constant (Ki) in test [1] was 50.1 nM.
Consider `CCCCc1nc(Cl)c(CNC(=O)[C@@H](S)CC(C)C)n1Cc1ccc(-c2ccccc2C(=O)O)cc1`, for which, in test [1], affinity was put at a Ki of 63.1 nM.
The same measure, in the same setting: to `CCCCc1nc(Cl)c(CNC(=O)C(CS)CC2CCCCC2)n1Cc1ccc(-c2ccccc2C(=O)O)cc1` (racemic) belongs 251 nM; to `CCCCc1nc(Cl)c(CNC(=O)C(CS)Cc2ccccc2)n1Cc1ccc(-c2ccccc2C(=O)O)cc1` (racemic), 79.4 nM.
As to `CCCOc1nc(CC)c(CNC(=O)[C@@H](CS)CC(C)C)n1Cc1ccc(-c2ccccc2C(=O)O)cc1`, in test [2], the inhibition in vivo at 3 mg/kg amounted to 65%. In test [1], this molecule had a Ki of 2.51 nM.
In turn, `CCCCc1nc(Cl)c(CNC(=O)C(CS)CC2CC2)n1Cc1ccc(-c2ccccc2C(=O)O)cc1` (racemic) gave an inhibitory constant (Ki) in test [1] of 31.6 nM.
In the case of `CCCCc1nc(Cl)c(CNC(=O)[C@@H](CS)CC(C)C)n1Cc1ccc(-c2ccccc2C(=O)O)cc1`, in test [2], the inhibition in vivo at 3 mg/kg amounted to 11%. For the same molecule, the inhibitory constant (Ki) in test [1] is 15.8 nM.
`CCOc1nc(CC)c(CNC(=O)[C@@H](CS)CC(C)C)n1Cc1ccc(-c2ccccc2C(=O)O)c(F)c1`: in test [1], the affinity corresponds to a Ki of 1.26 nM.
Consider `CCCCc1nc(CC)c(CNC(=O)[C@@H](CS)CC(C)C)n1Cc1ccc(-c2ccccc2C(=O)O)cc1`, for which the inhibition in vivo at 3 mg/kg in test [2] amounted to 68%. Besides, the inhibitory constant (Ki) in test [1] was 5.01 nM.
Molecule `O=C(O)CNC(=O)C(CS)Cc1ccccc1` (stereo not drawn) [THIORPHAN] gave an inhibitory constant (Ki) in test [1] of more than 10000 nM.
Still for that read-out and setting: the figure for `CCCCc1nc(Cl)c(CNC(=O)C(CS)Cc2ccc3ccccc3c2)n1Cc1ccc(-c2ccccc2C(=O)O)cc1` (racemic) is 158 nM.
The molecule `CCCCc1nc(Cl)c(CNC(=O)C(CS)C(C)CC)n1Cc1ccc(-c2ccccc2C(=O)O)cc1` (racemic) gave an inhibition constant Ki in test [1] of 631 nM. Compared with the last molecule, the Ki is about 4-fold higher.
With `CCCCc1nc(Cl)c(CNC(=O)C(CS)Cc2ccccc2)n1Cc1ccc(-c2ccccc2-c2nnn[nH]2)cc1` (racemic), the Ki in test [1] was 15.8 nM. This Ki is about 40-fold lower than that of the molecule before.
`CCCCc1nc(Cl)c(CO)n1Cc1ccc(-c2ccccc2-c2nn[nH]n2)cc1` [LOSARTAN]: in test [4], the IC50 was more than 10000 nM.
Turning to `CCCOc1nc(CC)c(CNC(=O)[C@@H](S)CC(C)C)n1Cc1ccc(-c2ccccc2C(=O)O)cc1`, the inhibition in vivo at 3 mg/kg in test [2] was determined as 23%. Moreover, the affinity in test [1] corresponds to a Ki of 20 nM.
Consider `CCCCc1nc(C2CC2)c(CNC(=O)[C@@H](CS)CC(C)C)n1Cc1ccc(-c2ccccc2C(=O)O)cc1`, for which the inhibition in vivo at 3 mg/kg in test [2] was 55%. Further, in test [1], the Ki was 6.31 nM.
`CCCCc1nc(Cl)c(CNC(=O)C(CS)CCC(C)C)n1Cc1ccc(-c2ccccc2C(=O)O)cc1` (racemic) gave a Ki in test [1] of 126 nM.
